In ChEMBL document CHEMBL5614435 one finds Activity data, which are given here for two compounds.

Activity calls are given as the source filed them. No cut-off for these calls is given here. Bridge positions count the residues as written; N and C are the ends. Peptide text beside a SMILES is read from it.

Type in all cases: functional
The target of test [1] is Amyloid-beta precursor protein (Homo sapiens) (UniProt P05067). The test can be described thus: Amyloid aggregation property at high concentration by atomic force microscopy analysis. In short, it runs like this:
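AFM in dynamic mode on 10 μL aliquots taken at the endpoint of the agitated aggregation samples: ThT samples (37 °C, pH ~4.5 or ~7.4) after 3 days and CD samples (200–300 μM, 150 mM NaCl) after 2 weeks.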

Test [2] has the same target. The experiment in a line: Amyloid aggregation property at high concentration by CD spectroscopy. In short, it runs like this:
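Far-UV CD (185–260 nm, spectra truncated at 195 nm) in a 1.0 mm cuvette. Samples were 200–300 μM peptide with 150 mM NaCl at pH 4.5 or 7.4, kept at 37 °C and shaken at 500 rpm between acquisitions. Each spectrum is the average of 3 scans at 50 nm/min, solvent-subtracted, Savitzky–Golay smoothed, and expressed as mean residue molar ellipticity.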

For test [3] the target is unchanged. The test can be described thus: Amyloid aggregation property at high concentration over 3 days by thioflavin-T fluorescence assay. The settings on record: time 3.0 day. In short, it runs like this:
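Peptide was dissolved in water at pH 4.2–4.5 or 7.2–7.4, filtered and centrifuged to leave monomers. ThT and NaCl were added to give 1 or 5 mg/mL peptide final. Plates were sealed and read at 37 °C with orbital shaking for 3 days (ex 445 nm/em 490 nm, bottom read). Triplicates, with peptide-free ThT background subtracted; mean and SD were reported.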

In another test the test system is INS-1E. The experiment in a line: Induction of insulin secretion in rat INS-1E cells assessed as median fold increase at 20 nM pretreated with glucose for 30 mins followed by KRBH washout for 30 mins and subsequent glucose and compound addition for another 30 mins by ELISA.

Sequence of Amyloid-beta precursor protein (Homo sapiens) (P05067 whole entry): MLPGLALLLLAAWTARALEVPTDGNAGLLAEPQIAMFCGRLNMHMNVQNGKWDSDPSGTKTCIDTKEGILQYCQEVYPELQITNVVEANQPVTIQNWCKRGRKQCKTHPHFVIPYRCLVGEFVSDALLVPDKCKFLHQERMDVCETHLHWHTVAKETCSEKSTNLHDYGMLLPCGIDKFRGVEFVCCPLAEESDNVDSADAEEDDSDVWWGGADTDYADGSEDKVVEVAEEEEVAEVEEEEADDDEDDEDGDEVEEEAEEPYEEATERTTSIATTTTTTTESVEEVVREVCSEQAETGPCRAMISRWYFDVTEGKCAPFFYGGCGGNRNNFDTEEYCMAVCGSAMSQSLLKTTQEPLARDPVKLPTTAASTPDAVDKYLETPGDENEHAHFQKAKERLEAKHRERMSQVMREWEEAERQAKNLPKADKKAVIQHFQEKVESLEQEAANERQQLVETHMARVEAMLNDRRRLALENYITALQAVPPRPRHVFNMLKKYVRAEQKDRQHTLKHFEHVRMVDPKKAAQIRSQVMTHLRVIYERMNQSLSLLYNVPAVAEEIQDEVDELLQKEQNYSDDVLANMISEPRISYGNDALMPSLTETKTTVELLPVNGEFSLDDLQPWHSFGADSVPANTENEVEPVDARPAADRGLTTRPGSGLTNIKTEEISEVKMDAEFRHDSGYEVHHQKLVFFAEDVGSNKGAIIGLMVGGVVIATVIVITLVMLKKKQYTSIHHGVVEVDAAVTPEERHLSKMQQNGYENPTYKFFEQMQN

Turning to `CC[C@H](C)[C@H](NC(=O)[C@H](Cc1ccc(O)cc1)NC(=O)[C@H](CC(C)C)NC(=O)[C@H](CCCNC(=N)N)NC(=O)[C@@H](NC(=O)[C@H](C)NC(=O)[C@H](CCC(=O)O)NC(=O)[C@H](CCC(=O)O)NC(=O)[C@H](CCC(=O)O)NC(=O)[C@H](CCSC)NC(=O)[C@H](CCC(N)=O)NC(=O)[C@H](CCCCN)NC(=O)[C@H](CO)NC(=O)[C@H](CC(C)C)NC(=O)[C@H](CC(=O)O)NC(=O)[C@H](CO)NC(=O)[C@@H](NC(=O)[C@H](Cc1ccccc1)NC(=O)[C@@H](NC(=O)CNC(=O)[C@H](CCC(=O)O)NC(=O)CNC(=O)[C@@H](N)Cc1cnc[nH]1)[C@@H](C)O)[C@@H](C)O)C(C)C)C(=O)N[C@@H](CCC(N)=O)C(=O)N[C@@H](Cc1c[nH]c2ccccc12)C(=O)N[C@@H](CC(C)C)C(=O)N[C@@H](CCCCN)C(=O)N[C@@H](CC(=O)O)C(=O)NCC(=O)NCC(=O)N1CCC[C@H]1C(=O)N[C@@H](CO)C(=O)N[C@@H](CO)C(=O)NCC(=O)N[C@@H](CCCNC(=N)N)C(=O)N1CCC[C@H]1C(=O)N1CCC[C@H]1C(=O)N1CCC[C@H]1C(=O)N[C@@H](CO)C(=O)O`, the outcome in test [1], in test [2] and in test [3] was Active.

With `CC[C@H](C)[C@@H]1NC(=O)[C@H](Cc2ccc(O)cc2)NC(=O)[C@H](CC(C)C)NC(=O)[C@H](CCCNC(=N)N)NC(=O)[C@H](C(C)C)NC(=O)[C@@H](NC(=O)[C@H](CCC(=O)O)NC(=O)[C@H](CCC(=O)O)NC(=O)[C@H](CCC(=O)O)NC(=O)[C@H](CCSC)NC(=O)[C@H](CCC(N)=O)NC(=O)[C@H](CCCCN)NC(=O)[C@H](CO)NC(=O)[C@H](CC(C)C)NC(=O)[C@H](CC(=O)O)NC(=O)[C@H](CO)NC(=O)[C@@H](NC(=O)[C@H](Cc2ccccc2)NC(=O)[C@@H](NC(=O)CNC(=O)[C@H](CCC(=O)O)NC(=O)CNC(=O)[C@@H](N)Cc2cnc[nH]2)[C@@H](C)O)[C@@H](C)O)CSSC[C@@H](C(=O)O)NC(=O)[C@@H]2CCCN2C(=O)[C@@H]2CCCN2C(=O)[C@@H]2CCCN2C(=O)[C@H](CCCNC(=N)N)NC(=O)CNC(=O)[C@H](CO)NC(=O)[C@H](CO)NC(=O)[C@@H]2CCCN2C(=O)CNC(=O)CNC(=O)[C@H](CC(=O)O)NC(=O)[C@H](CCCCN)NC(=O)[C@H](CC(C)C)NC(=O)[C@H](Cc2c[nH]c3ccccc23)NC(=O)[C@H](CCC(N)=O)NC1=O` (H-HGEGTFTSDLSKQMEEECVRLYIQWLKDGGPSSGRPPPC-OH; disulfide 18-39), the result in the test on INS-1E was inactive.
